Measured values published in ChEMBL document CHEMBL1949657, “Chemical modification of the multitarget neuroprotective compound fisetin” (J Med Chem, 2012).
Calls of active or inactive are those of the source.

Columns and labels:
[1] = tested on: HT-22; test: Neuroprotective activity in mouse HT22 cells assessed as reduction in IAA-induced ischemia after 24 hrs by MTT assay; type: functional, cell-based
Summary of the method: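 HT22 cells seeded at 5×10^3/well. Next day switched to DMEM + 7.5% DFCS with 20 μM IAA ± derivative doses for 2 h, then IAA-free medium with derivative for 20 h. MTT 2.5 μg/ml for 4 h at 37 °C, solubilised in DMF/SDS pH 4.7, A570 read. Controls for compound toxicity and assay interference. EC50 from dose series; tested twice, third time if EC50 < 1 μM.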

[2] = tested on: HT-22; test: Neuroprotective activity against glutamate-induced GSH loss in mouse HT22 cells assessed as intracellular GSH level at 1 to 10 uM after 24 hrs; type: functional, cell-based
Summary of the method: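 HT22 cells given derivatives (1–10 μM) with 5 mM glutamate. After 24 h, cell extracts analysed for total intracellular GSH by chemical assay. Fisetin 10 μM as positive control. Tested twice; positives tested a third time.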

[3] = tested on: N9; test: Antiinflammatory activity in mouse N9 cells assessed as reduction of LPS-induced microglial activation at 1 to 10 uM measured as nitrite level after 24 hrs by Griess reagent-based assay; type: functional; design: scale not given: the % may be the effect or the level left
Summary of the method: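 N9 microglia in DME with 7.5% DFCS, given 10 μg/ml LPS alone or with derivatives (1–10 μM) for 24 h. Medium spun to remove floating cells, then nitrite measured with Griess reagent, 10 min at room temperature, absorbance 550 nm. Fisetin 10 μM as positive control. Tested twice; positives tested a third time.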

[4] = Antioxidant activity against ABTS radical assessed as trolox equivalent after 4 mins by TEAC assay; type: functional
Summary of the method: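 ABTS radical cation formed overnight with potassium persulfate and diluted to OD ~0.7 at 734 nm, then mixed with derivative in ethanol. Loss of A734 followed over 4 min. TEAC = slope of % absorbance inhibition vs concentration divided by the slope for Trolox.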

[5] = tested on: PC-12; test: Neurotrophic activity in rat PC12 cells assessed as neurite outgrowth at 1 to 10 uM after 24 hrs; type: functional, cell-based
Summary of the method: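 PC12 cells in N2 medium given derivatives (1–10 μM) for 24 h, fisetin 10 μM as positive control. 100 cells counted in each of three fields. A cell scored positive with ≥1 neurite longer than one cell-body diameter. Tested twice; positives tested a third time.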

[6] = Mus musculus, HT-22, 24 h, read-out: EC50

Row | Compound | EC50 [1, 6] | Activity [2] | Activity [3] | Activity [4] | Activity [5] | EC50 ([1]; ht-22)
1 | O=c1c(O)c(-c2ccc(O)c(O)c2)oc2ccc3ccccc3c12 | 250 nM | inactive | 87% | 1.26 equiv | Active | –
2 | COc1ccc(/C=C/C(=O)c2cc(C)c(C)cc2O)cc1O | 200 nM | inactive | 56% | 0.12 equiv | inactive | –
3 | COc1cc(-c2ccc([N+](=O)[O-])c(O)c2)nc2ccccc12 | – | inactive | 25% | 0.18 equiv | inactive | Not Active
4 | CCOc1ccc(-c2oc3c(ccc4ccccc43)c(=O)c2O)cc1OCC | 300 nM | inactive | 13% | 0.15 equiv | inactive | –
5 | COc1cc(-c2ccc(N(C)C)cc2)nc2ccccc12 | 60 nM | inactive | 62% | 0.06 equiv | inactive | –
6 | CCOc1ccc(-c2cc(=O)c3cc(C)c(C)cc3o2)cc1OCC | – | inactive | 2% | 0.15 equiv | inactive | Not Active
7 | O=c1c(O)c(-c2ccc(O)c(O)c2)oc2c1ccc1ccccc12 | 90 nM | inactive | 91% | 2.4 equiv | Active | –
8 | CCOc1ccc(-c2cc(=O)c3ccc4ccccc4c3o2)cc1OCC | – | inactive | 2% | 0.2 equiv | inactive | Not Active
9 | O=c1cc(-c2ccc(O)c(O)c2)oc2c1ccc1ccccc12 | 80 nM | inactive | 55% | 0.18 equiv | Active | –
10 | COc1cc(-c2cc(=O)c3cc(C)c(C)cc3o2)ccc1OCc1ccccc1 | 500 nM | inactive | 83% | 0.09 equiv | inactive | –
11 | COc1cc(/C=C/C(=O)c2ccc3ccccc3c2O)ccc1OCc1ccccc1 | 500 nM | inactive | 9% | 0.15 equiv | inactive | –
12 | CC(C)Oc1cc(-c2ccc(N(C)C)cc2)nc2ccccc12 | 50 nM | inactive | 71% | 0.15 equiv | inactive | –
13 | Cc1cc2oc(-c3ccc(O)cc3O)c(O)c(=O)c2cc1C | > 500 nM | inactive | 0% | 1.56 equiv | inactive | –
14 | CCOc1ccc(/C=C/C(=O)c2cc(C)c(C)cc2O)cc1OCC | – | inactive | 56% | 0.09 equiv | inactive | Not Active
15 | COc1cc(-c2ccc(O)cc2)nc2ccccc12 | – | inactive | 4% | 0.81 equiv | inactive | Not Active
16 | COc1cc(-c2ccc(O)cc2O)nc2ccccc12 | > 500 nM | inactive | 84% | 0.05 equiv | inactive | –
17 | COc1cc(-c2ccccc2)nc2ccccc12 | 750 nM | inactive | 6% | 0.12 equiv | inactive | –
18 | Cc1cc2oc(-c3ccc(N4CCCC4)cc3)cc(=O)c2cc1C | > 500 nM | inactive | 2% | 0.12 equiv | inactive | –
19 | CC(C)Oc1cc(-c2ccc(O)c(O)c2)nc2ccccc12 | 20 nM | Active | 80% | 0.18 equiv | Active | –
20 | Cc1cc2oc(-c3ccc(O)c(O)c3)cc(=O)c2cc1C | 250 nM | inactive | 93% | 0.27 equiv | inactive | –
